Several values for one entry are separate records, joined by “and”; a condition that tells them apart may be missing. Identical values can stand only once.
Tests used:
[1] = molecular target: T1, Sterol O-acyltransferase 1 (Rattus norvegicus) (UniProt O70536); experiment: In vitro inhibitory activity against acyl coenzyme A:cholesterol acyltransferase (ACAT); parameters: concentration or dose not given beside the values; details: concentration not given here
T1 sequence (whole entry): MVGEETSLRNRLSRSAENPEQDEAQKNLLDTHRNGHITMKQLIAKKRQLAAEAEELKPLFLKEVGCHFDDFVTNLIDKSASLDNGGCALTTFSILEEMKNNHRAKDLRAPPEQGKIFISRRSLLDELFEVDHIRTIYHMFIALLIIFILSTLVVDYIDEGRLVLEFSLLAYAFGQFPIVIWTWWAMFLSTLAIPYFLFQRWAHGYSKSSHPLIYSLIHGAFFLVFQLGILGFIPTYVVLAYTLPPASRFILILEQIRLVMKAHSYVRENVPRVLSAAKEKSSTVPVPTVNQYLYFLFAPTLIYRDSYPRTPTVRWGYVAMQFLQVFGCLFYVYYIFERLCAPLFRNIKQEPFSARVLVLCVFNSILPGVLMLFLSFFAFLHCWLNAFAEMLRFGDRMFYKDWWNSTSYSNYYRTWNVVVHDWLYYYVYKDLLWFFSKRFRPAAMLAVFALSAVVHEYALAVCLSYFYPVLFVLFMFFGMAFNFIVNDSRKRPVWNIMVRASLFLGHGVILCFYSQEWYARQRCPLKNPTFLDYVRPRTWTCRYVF
In short: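 ACAT enzyme from rat adrenal homogenate in 0.2 M KH2PO4 buffer pH 7.4, 1000g 15 min 5 °C supernatant (microsomal fraction). Supernatant + BSA (50 mg/mL) + compound at final 5.2 μg/mL + buffer preincubated 10 min 37 °C; [14C]oleoyl-CoA (0.4 μCi) added, 30 min 37 °C. Lipids extracted, TLC; cholesteryl ester zone counted. Mean % inhibition vs no-compound control; Student's t test.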

[2] = tested on: Rattus norvegicus; experiment: In vivo triglyceride lowering activity, dosed at 0.03 % of the diet; assay type: functional
In short: (§1)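 Male CFE or CD-1 Sprague-Dawley rats, 140-150 g; 8 per control group, 4 per test group. Compound mixed into ground chow (w/w) via MeOH-CHCl3 (1:3) solution, solvent evaporated; controls got solvent-treated chow. Fed ad libitum 5 days, food intake monitored, killed fed and bled. Serum sterols and triglycerides by adapted autoanalyzer methods; mean percent of control, Student's t test.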

[3] = tested on: Rattus norvegicus; experiment: In vivo Sterol lowering activity at dose as 0.03 % of the diet.; assay type: functional; in short: as §1
[4] = tested on: Rattus norvegicus; experiment: In vivo Sterol lowering activity at dose as 0.10 % of the diet.; assay type: functional; in short: as §1
[5] = tested on: Rattus norvegicus; experiment: In vivo Triglyceride lowering activity at dose as 0.01 % of the diet; assay type: functional; in short: as §1
[6] = tested on: Rattus norvegicus; experiment: In vivo triglyceride lowering activity dosed at 0.10 % of the diet; assay type: functional; in short: as §1
[7] = tested on: Rattus norvegicus; experiment: In vivo Sterol lowering activity at dose as 0.01 % of the diet; assay type: functional; in short: as §1
[8] = tested on: Rattus norvegicus; experiment: In vivo Triglyceride lowering activity at dose as 0.025 % of the diet; assay type: functional; in short: as §1
[9] = tested on: Rattus norvegicus; experiment: In vivo Sterol lowering activity at dose as 0.025 % of the diet; assay type: functional; in short: as §1
[10] = tested on: Rattus norvegicus; experiment: In vivo Sterol lowering activity at dose as 0.05 % of the diet; assay type: functional; in short: as §1
[11] = tested on: Rattus norvegicus; experiment: In vivo sterol lowering activity dosed at 0.10 % of the diet; assay type: functional; in short: as §1
[12] = tested on: Rattus norvegicus; experiment: In vivo triglyceride lowering activity dosed at 0.05 % of the diet; assay type: functional; in short: as §1
[13] = tested on: Rattus norvegicus; experiment: In vivo triglyceride lowering activity, dosed at 0.10 % of the diet.; assay type: functional; in short: as §1
[14] = tested on: Rattus norvegicus; experiment: In vivo Triglyceride lowering activity at dose as 0.03 % of the diet.; assay type: functional; in short: as §1
[15] = tested on: Rattus norvegicus; experiment: In vivo triglyceride lowering activity, dosed at 0.01 % of the diet.; assay type: functional; in short: as §1
[16] = tested on: Rattus norvegicus; experiment: In vivo Sterol lowering activity at dose as 0.01 % of the diet.; assay type: functional; in short: as §1
[17] = tested on: Rattus norvegicus; experiment: In vivo Sterol lowering activity at dose as 0.03 % of the diet; assay type: functional; in short: as §1

| Structure (SMILES) | inhibition [1] | serum triglycerides, percent of control [2] | serum sterol level, percent of control [3] | serum sterol, percent of control [4] | Diet [5] | serum triglycerides, percent of control [6] | Diet [7] | Diet [8] | Diet [9] | Diet [10] | serum sterol, percent of control [11] | Diet [12] | Diet [13] | Diet [14] | Diet [15] | serum sterol, percent of control [16] | Diet [17] |
| --- | --- | --- | --- | --- | --- | --- | --- | --- | --- | --- | --- | --- | --- | --- | --- | --- | --- |
| O=C(O)c1ccc(NCCCc2ccccc2F)cc1 | 58% | 55% | 85% | 81% | 58% | 52% | 87% | – | – | – | – | – | – | – | – | – | – |
| CCCCCCCC/C=C\CCCCCCCCNc1ccc(C(=O)OCC)cc1 | – | – | – | – | – | 77% | – | <68% | <95% | 99% | <96% | <57% | – | – | – | – | – |
| C=CCCCCCCCC/C=C/CCCNc1ccc(C(=O)O)cc1 | – | – | – | – | – | 88% | – | <71% | <86% | <81% | <80% | 79% | – | – | – | – | – |
| CCCCCCCCCCCCCCCNc1ccc(C(=O)O)cc1 | < 56% | – | – | – | – | <60% | – | 72% | 90% | 86% | <79% | 80% | – | – | – | – | – |
| CCCCCCCCCCCCCCCCNc1ccc(C(=O)OCC)cc1 | 8% | – | – | – | – | <69% | – | <70% | 109% | 103% | 98% | <54% | – | – | – | – | – |
| CCCCCCCCCCCCCCCCCNc1ccc(C(=O)O)cc1 | < 34% | – | – | – | – | <57% | – | 80% | <87% | <86% | 87% | 77% | – | – | – | – | – |
| CCCCCCCCCCc1ccc(CNc2ccc(C(=O)OCC)cc2)cc1 | < 19% | – | – | – | – | 94% | – | 82% | 90% | 95% | 99% | <69% | – | – | – | – | – |
| CCCCCCNc1ccc(C(=O)OCC)cc1 | – | – | – | 87% | – | – | – | – | 79% | 80% | – | 76% and 73% | 86% | – | – | – | – |
| CCCCCCCCCCCCCCCCCCCNc1ccc(C(=O)O)cc1 | – | – | – | – | – | <46% | – | <52% | 90% | 96% | 100% | <46% | – | – | – | – | – |
| CCCCCCCCCC/C=C/CCCNc1ccc(C(=O)OCC)cc1 | < 40% | – | – | – | – | 83% | – | 90% | <86% | 94% | <86% | 77% | – | – | – | – | – |
| CCCCCCCCCCCCCCCCNc1cccc(C(=O)O)c1 | < 34% | – | – | – | – | 81% | – | 98% | 100% | 100% | 93% | 92% | – | – | – | – | – |
| CCOC(=O)c1ccc(NCCCc2ccc([N+](=O)[O-])cc2)cc1 | 19% | – | – | – | – | – | – | – | – | – | 85% | – | 73% | 84% | 81% | 85% | 81% |
| CCOC(=O)c1ccc(NC(=O)CCc2ccc(OC)cc2)cc1 | 26% | – | 85% | 98% | – | – | 80% | – | – | – | – | – | 105% | 89% | 98% | – | – |
| C=CCCCCCCCC/C=C/CCCNc1ccc(C(=O)OCC)cc1 | < 50% | – | – | – | – | 64% | – | 90% | <87% | <85% | <85% | 76% | – | – | – | – | – |
| O=C(O)c1ccc(NCCCCCCc2ccc(Cl)cc2)cc1 | 22% | 65% | – | 82% | – | 43% | 81% | – | – | – | – | – | – | – | 61% | – | 78% |
| CCCCCCCCNc1ccc(C(=O)O)cc1 | < 24% | – | – | – | – | <67% | – | 91% | 101% | 97% | 90% | 88% | – | – | – | – | – |

| Structure (SMILES) | inhibition [1] | serum triglycerides, percent of control [2] | serum sterol level, percent of control [3] | serum sterol, percent of control [4] | Diet [5] | serum triglycerides, percent of control [6] | Diet [7] | Diet [8] | Diet [9] | Diet [10] | serum sterol, percent of control [11] | Diet [12] | Diet [13] | Diet [14] | Diet [15] | serum sterol, percent of control [16] | Diet [17] |
| --- | --- | --- | --- | --- | --- | --- | --- | --- | --- | --- | --- | --- | --- | --- | --- | --- | --- |
| CCCCCCCCCC/C=C/CCCNc1ccc(C(=O)O)cc1 | – | – | – | – | – | 83% | – | 86% | <84% | <82% | <79% | <83% | – | – | – | – | – |
| Cc1ccc(CCC(=O)Nc2ccc(C(=O)O)cc2)cc1 | 0% | – | – | 91% | – | – | – | – | – | – | – | – | 70% | 97% | 75% | 94% | 83% |
| CCCCCCCCCCCCNc1ccc(C(=O)O)cc1 | – | <40% | – | – | <51% | <32% | – | – | <86% | <80% | <89% | – | – | – | – | – | – |
| CCCCCCCCC/C=C/CCCNc1ccc(C(=O)O)cc1 | – | – | – | – | – | 75% | – | 85% | <86% | <83% | <79% | 97% | – | – | – | – | – |
| CCCCCCCCCCCCCCCCCCNc1ccc(C(=O)O)cc1 | – | – | – | – | – | <60% | – | <70% | <86% | 94% | <82% | <71% | – | – | – | – | – |
| O=C(O)c1ccc(NCCCc2ccccc2)cc1 | 18% | – | – | – | – | 68% | – | 64% | 81% | 75% | 81% | 51% | – | – | – | – | – |
| CCCCCCCCC/C=C/CCCNc1ccc(C(=O)OCC)cc1 | < 51% | 75% | – | – | 78% | 79% | – | – | <88% | <85% | <83% | – | – | – | – | – | – |
| CCCCCCCCCCCCCCNc1ccc(C(=O)O)cc1 | – | – | – | – | – | <53% | – | <65% | 93% | 90% | 89% | <50% | – | – | – | – | – |
| CCCCCCCC/C=C\CCCCCCCCNc1ccc(C(=O)O)cc1 | – | – | – | – | – | <63% | – | <72% | <88% | 85% | <75% | <58% | – | – | – | – | – |
| CCOC(=O)c1ccc(NCCCc2cccc(Br)c2)cc1 | 50% | 60% | – | 94% | – | – | – | – | – | – | – | – | 63% | – | 74% | 84% | 84% |
| CCCCCCCCCCCCCNc1ccc(C(=O)O)cc1 | – | – | – | – | – | <60% | – | <54% | 95% | <87% | <84% | <36% | – | – | – | – | – |
| CCCCCCCCCCOc1ccc(CNc2ccc(C(=O)O)cc2)cc1 | < 35% | – | – | – | – | <37% | – | <54% | 97% | <90% | <82% | <51% | – | – | – | – | – |
| O=C(O)c1ccc(NCCCc2cccc(Cl)c2)cc1 | 29% | 48% | 90% | 85% | 64% | 55% | 82% | – | – | – | – | – | – | – | – | – | – |
| CCCCCCCCCCCCCCCNc1ccc(C(=O)OCC)cc1 | – | – | – | – | – | <62% | – | 88% | <91% | <84% | 86% | <76% | – | – | – | – | – |
| O=C(CCCCC(=O)c1ccc(Cl)cc1)Nc1ccc(C(=O)O)cc1 | 40% | – | 94% | 97% | – | 56% | 82% | – | – | – | – | – | – | 70% | 94% | – | – |
